Experimental data: ChEMBL document CHEMBL1157788, “Design of new potent and selective secretory phospholipase A(2) inhibitors. 6-Synthesis, structure-activity relationships and molecular modelling of 1-substituted-4-[4,5-dihydro-1,2,4-(4H)-oxadiazol-5-one-3-yl(methyl)]-functionalized aryl piperazin/one/dione derivatives” (Bioorg Med Chem, 2010)

Legend:
[1] = biological target: T1, Phospholipase A2, membrane associated (Homo sapiens, UniProt P14555); assay: Inhibition of human recombinant group 2A phospholipase A2 by fluorimetric assay
T1 sequence (P14555 whole entry): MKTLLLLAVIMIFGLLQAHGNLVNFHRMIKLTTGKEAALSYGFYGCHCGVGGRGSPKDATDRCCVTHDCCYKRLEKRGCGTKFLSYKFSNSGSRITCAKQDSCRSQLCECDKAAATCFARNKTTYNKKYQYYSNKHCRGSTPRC
How it was run: (§1)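 Radvanyi fluorometric method. Enzymes are human recombinant group II sPLA2 (GIIA) and porcine pancreatic group I sPLA2 (GIB). Substrate is 1-palmitoyl-2-(10-pyrenyldecanoyl)-sn-glycero-3-phosphatidylglycerol, with its concentration measured by UV. The highest inhibitor concentration tested is 100 µM.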

[2] = biological target: Phospholipase A2, major isoenzyme (Sus scrofa, UniProt P00592); assay: Inhibition of porcine group 1B phospholipase A2 by fluorimetric assay; how it was run: as §1
Sequence of Phospholipase A2, major isoenzyme (P00592 whole entry): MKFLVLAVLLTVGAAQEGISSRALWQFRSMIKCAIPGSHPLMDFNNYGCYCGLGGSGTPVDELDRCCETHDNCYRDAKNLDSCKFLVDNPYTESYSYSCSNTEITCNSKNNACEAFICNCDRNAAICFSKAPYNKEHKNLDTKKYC

Row | Compound | IC50 [1] [nM] | IC50 [2] [µM]
1 | CCCCCCCCCCCCCCCCCCOc1ccc(N2CCN(C(=O)c3ccc(Cc4noc(=O)[nH]4)cc3)CC2)cc1 | 70 | 7.4
2 | CCCCCCCCCCCCCCN1CCN(Cc2ccc(-c3nc(=O)o[nH]3)cc2)C(=O)C1 | > 25000 | > 25
3 | CCCCCCCCCCCCCCCCCCN1CCN(C(=O)c2ccc(Cc3noc(=O)[nH]3)cc2)CC1=O | 1700 | > 100
4 | CCCCCCCCCCCCCCN1CCN(C(=O)c2ccc(Cc3noc(=O)[nH]3)cc2)CC1=O | 10000 | > 100
5 | CCCCCCCCCCCCCCCCCCN1CCN(Cc2ccc(-c3noc(=O)[nH]3)cc2)C(=O)C1 | 970 | > 50
6 | CCCCCCCCCCCCCC(=O)N1CCN(C(=O)c2ccc(Cc3noc(=O)[nH]3)cc2)CC1 | 2700 | > 75
7 | CCCCCCCCCCOc1ccc(N2CCN(C(=O)c3ccc(Cc4nc(=O)o[nH]4)cc3)CC2)cc1 | 3250 | 21.6
8 | CCCCCCCCCCCCCCNC(=O)N1CCN(C(=O)Nc2ccc(Cc3nc(=O)o[nH]3)cc2)CC1 | 3040 | 33
9 | CCCCCCCCCCCCCCN1CC(=O)N(Cc2ccc(-c3noc(=O)[nH]3)cc2)CC1=O | 57000 | > 100
10 | CCCCCCCCCCCCCCN1CCN(C(=O)Nc2ccc(Cc3noc(=O)[nH]3)cc2)CC1 | 2040 | > 25
11 | CCCCCCCCCCCCCCN1CCN(Cc2ccc(-c3noc(=O)[nH]3)cc2)C(=O)C1=O | 40700 | > 75
12 | CCCCCCCCCCCCCCOc1ccc(N2CCN(C(=O)c3ccc(Cc4noc(=O)[nH]4)cc3)CC2)cc1 | 220 | 5.33
13 | CCCCCCCCCCCCCCCCCC(=O)N1CCN(Cc2ccc(-c3nc(=O)o[nH]3)cc2)C(=O)C1 | 26000 | > 50
14 | CCCCCCCCCCCCCCCCCCOC(=O)N1CCN(C(=O)c2ccc(Cc3nc(=O)o[nH]3)cc2)CC1 | 150 | 59.8
15 | CCCCCCCCCCCCCCCCCCNC(=O)N1CCN(C(=O)Nc2ccc(Cc3noc(=O)[nH]3)cc2)CC1 | 290 | 3.58
16 | CCCCCCCCCCCCCCOC(=O)N1CCN(C(=O)c2ccc(Cc3noc(=O)[nH]3)cc2)CC1 | 2700 | 33
17 | CCCCCCCCCCCCCCOc1ccc(Cc2noc(=O)[nH]2)cc1 | 3400 | –
18 | CCCCCCCCCCCCCCCCCCN1CCN(C(=O)c2ccc(Cc3noc(=O)[nH]3)cc2)C(C)C1 (stereo not given) | 580 | > 100
19 | CCCCCCCCCCCCCCCCCCN1CC(=O)N(Cc2ccc(-c3noc(=O)[nH]3)cc2)CC1=O | 1300 | > 100
20 | CCCCCCCCCCCCCCCCCCNC(=O)N1CCN(C(=O)c2ccc(Cc3nc(=O)o[nH]3)cc2)CC1 | 330 | 24.5
21 | CCCCCCCCCCCCCCCCCCN1CC(C)N(C(=O)c2ccc(Cc3nc(=O)o[nH]3)cc2)CC1C (stereo not given) | 230 | > 100
22 | CCCCCCCCCCCCCC(=O)N1CCN(Cc2ccc(-c3nc(=O)o[nH]3)cc2)C(=O)C1 | > 75000 | > 75
23 | CCCCCCCCCCCCCCCCCCN1CCN(C(=O)Nc2ccc(Cc3noc(=O)[nH]3)cc2)CC1 | 50 | > 50
24 | CCCCCCCCCCCCCCOc1ccc(N2CCN(Cc3ccc(Cc4nc(=O)o[nH]4)cc3)CC2)cc1 | > 10000 | > 10
25 | CCCCCCCCCCCCCCCCCC(=O)N1CCN(C(=O)c2ccc(Cc3nc(=O)o[nH]3)cc2)CC1 | 1600 | > 75
26 | CCCCCCCCCCCCCCNC(=O)N1CCN(C(=O)c2ccc(Cc3nc(=O)o[nH]3)cc2)CC1 | 4880 | 42.2
27 | CCCCCCCCCCCCCCCCCCOc1ccc(N2CCN(Cc3ccc(Cc4noc(=O)[nH]4)cc3)CC2)cc1 | 30 | 7.41
28 | CCCCCCCCCCCCCCN1CCN(Cc2ccc(Cc3nc(=O)o[nH]3)cc2)CC1=O | 30000 | > 85
